Measurements from different studies.
Each line is one published result; the experiments were not run side by side.
Target: Serine/threonine-protein kinase PAK 2 (PAK2, Homo sapiens, UniProt Q13177)

Structure (SMILES)	read-out	action	technique	tested at	endpoint	result
CS(=O)(=O)N1CCCC(NC(=O)[C@H](CCC2CCCCC2)NC(=O)c2ccc(CNC(=O)c3cnc4ccccn34)cc2)C1 (some centres unmarked)	cell-free assay		competition with immobilised ligand	0.1 µM	remaining binding	93%
C#Cc1cccc(Nc2ncnc3cc(OCCOC)c(OCCOC)cc23)c1	cell-free assay			0.5 µM	remaining signal	99.1%
CC(C)(C)c1nc2c(s1)c1nc(N)ncc1c1ccc(NS(=O)(=O)c3c(F)cccc3F)c(F)c12	enzyme activity	inhibitor	radiometric	1 µM	remaining activity	102%
Cn1cc(Cl)c2c(Oc3c(F)cc(Nc4cc(Cl)nc(N)n4)cc3F)ccnc21	cell-free assay		competition with immobilised ligand	0.1 µM	remaining binding	100%
Cc1ccc(C(=O)NCc2ccsc2)cc1C#Cc1cn(C(C)C)c2ncnc(N)c12	enzyme activity	inhibitor		1 µM	activity vs control	79%
N#CCCc1ccc2c(c1)-c1[nH]c3ccc([N+](=O)[O-])cc3c1CC(=O)N2	cell-free assay			0.5 µM	remaining signal	55.6%
COc1cc(Cl)c(C(=O)N[C@@H](CN[C@H]2CC[C@@H](N)CC2)Cc2ccc(C#N)cc2)cc1-c1ccc(CN[C@H](C)c2ccc(C)cc2)o1	enzyme activity	inhibitor		1 µM	remaining activity	98%
O=C1Nc2ccc(Cl)cc2C1=Cc1cc(Cl)c(O)c(Cl)c1	cell-free assay			0.5 µM	remaining signal	96.8%
CC(C)(O)c1cncc(-c2nc3ccc(F)cc3n2C2CC2)c1	cell-free assay		competition with immobilised ligand	1 µM	remaining binding	100%
Oc1cccc(-c2nc(N3CCOCC3)c3oc4ncccc4c3n2)c1	enzyme activity	inhibitor		10 µM	remaining activity	106%
O=C(Nc1cnn(-c2csc(C(=O)NC3COC3)c2)c1)Nc1ccccc1Cl	enzyme activity	inhibitor		5 µM	remaining activity	90.1%
COc1cc2ncnc(Nc3ccc(Oc4ccccc4)cc3C)c2cc1OC	enzyme activity	inhibitor		1 µM	inhibition	2%
Cc1ccc(NC(=O)c2ccc(C)c(C(F)(F)F)c2)cc1C#Cc1nn(C2CCC(O)CC2)c2ncnc(N)c12 (centres unmarked)	cell-free assay			10 µM	remaining signal	68%
CSc1nc(C)c(-c2ccnc(Nc3ccc(N4CCOCC4)cc3)c2)[nH]1	enzyme activity	inhibitor		10 µM	inhibition	1.4%
CNCc1ccc(-c2cc(-c3nc(-c4ccc(S(=O)(=O)C(C)C)cc4)cnc3N)on2)cc1	enzyme activity	inhibitor		2 µM	inhibition	6%
COc1ccc2c(c1)O[C@H](c1ccc(OC)c(OC)c1)C[C@@H]2NC(=O)C1(c2ccc3c(c2)OC(F)(F)O3)CC1	cell-free assay		competition with immobilised ligand	1 µM	remaining binding	100%
CCOc1cc(-c2nncn2C)ccc1Nc1ncc2cc(C)nc(NCC(C)(C)C)c2n1	enzyme activity	inhibitor	FRET	1 µM	inhibition	< 15%
CO[C@@H](C)c1c(Nc2ccc([C@H](N(C)C(=O)C3CCS(=O)(=O)CC3)C(F)(F)F)cc2)cnc2cc(Cl)nn12	cell-free assay		competition with immobilised ligand	1 µM	remaining binding	76%
O=C(CSc1nc2nccnc2c(=O)n1CCc1ccccc1)Nc1nccs1	enzyme activity	inhibitor		10 µM	inhibition	1%
O=C1CCc2cc(Nc3cc(OC4CCOCC4)c([N+](=O)[O-])cc3Cl)ccc2N1	cell-free assay		competition with immobilised ligand	1 µM	remaining binding	96%
CCN(CC)CCNC(=O)c1c(C)[nH]c(/C=C2\C(=O)Nc3ccc(F)cc32)c1C	enzyme activity	inhibitor		0.3 µM	inhibition	-8%
COc1cc(Nc2cnc(C#N)c(O[C@H](C)CN(C)C)n2)ncc1-c1cnn(C)c1	enzyme activity	inhibitor	radiometric	1 µM	remaining activity	100%
Cc1nc(N2CC[C@@H](O)C2)ncc1-c1cc(C(F)(F)F)cc2[nH]ncc12	cell-free assay		competition with immobilised ligand	1 µM	remaining binding	100%
